Laboratory results published in ChEMBL document CHEMBL1141604, “Benzenesulfonamide indole inhibitors of cytosolic phospholipase A2alpha: optimization of in vitro potency and rat pharmacokinetics for oral efficacy” (Bioorg Med Chem, 2008).

Key:
Ovis aries [1] = test: Effect on Ascaris suum-induced late phase-bronchoconstriction in naturally sensitized sheep model assessed as increase in specific lung resistance at 1 mg/kg, po bid for 5 days; type: functional
How it was run: (§1)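 Naturally sensitized sheep challenged via the airways with Ascaris suum antigen. Pulmonary resistance recorded breath by breath using the esophageal balloon technique. Oral doses given in Phosal stock diluted with water, 0.25 mL/kg. Dosing BID before challenge and on challenge day, 2 h before and 8 h after. Early and late responses expressed as mean maximum % increase in specific lung resistance, compared with each sheep's historical control.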

Ovis aries [2] = test: Effect on Ascaris suum-induced early phase-bronchoconstriction in naturally sensitized sheep model assessed as increase in specific lung resistance at 3 mg/kg, po bid for 2 days; type: functional; how it was run: as §1
Rattus norvegicus [3] = test: Antiinflammatory activity against carrageenan-induced paw edema in Sprague-Dawley rat administered through MC/TW formulation; type: functional
How it was run: (§2)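 Male Sprague-Dawley rats, 190–250 g, n = 10 per group, housed 1 week beforehand. Left hind paw volume measured by plethysmometer before oral dosing in Phosal or MC/TW (0.5% methylcellulose, 2% Tween 80) vehicle. Two hours after dosing, 60 µL of 1% carrageenan in saline injected subplantar. Paw volume remeasured 3 h later; percent inhibition of swelling calculated versus vehicle.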

Ovis aries [4] = test: Effect on Ascaris suum-induced early phase-bronchoconstriction in naturally sensitized sheep model assessed as increase in specific lung resistance at 1 mg/kg, po bid for 5 days; type: functional; how it was run: as §1
[5] = Oral bioavailability in Beagle dog at 5 mg/kg administered through MC/TW formulation; type: ADME, organism-based, Canis lupus familiaris; settings: in vivo
How it was run: (§3)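 Fasted male Beagle dogs (n = 3) dosed orally in MC/TW or Phosal formulation, volume 4 or 6 mL/kg. Saphenous plasma collected over 24 h and measured by LC/MS/MS. F calculated as the dose-normalized oral/iv AUC ratio against 2 mg/kg iv.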

[6] = Oral bioavailability in Sprague-Dawley rat at 25 mg/kg administered through Phosal formulation; type: ADME, organism-based; settings: in vivo
How it was run: (§4)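 Overnight-fasted male Sprague-Dawley rats (n = 3) gavaged in MC/TW or Phosal vehicle; compound at 37.5 mg/mL, diluted with water, dosed at 4 mL/kg. Jugular blood taken over 24 h; plasma analysed by LC/MS/MS. F calculated as the dose-normalized oral/iv AUC ratio, iv reference 2 mg/kg.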

[7] = Oral bioavailability in Sprague-Dawley rat at 25 mg/kg administered through MC/TW formulation; type: ADME, organism-based; settings: in vivo; how it was run: as §4
Rattus norvegicus [8] = test: Antiinflammatory activity against carrageenan-induced paw edema in Sprague-Dawley rat assessed as decrease in paw volume at 25 mg/kg, po administered through Phosal formulation; type: functional; set-up: scale not given: the % may be the effect or the level left; how it was run: as §2
[9] = Clearance in Sprague-Dawley rat at 2 mg/kg, iv; type: ADME, organism-based; set-up: dose 2 mg/kg, route intravenous; settings: in vivo
How it was run: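 Male Sprague-Dawley rats, 200–300 g, n = 3, given a single 2 mg/kg tail-vein bolus in 50% PEG-400/50% DMSO. Blood drawn via jugular cannula over 24 h and plasma acidified with HCl. Plasma levels measured by LC/MS/MS after acetonitrile precipitation with internal standard; quantitation limit 5 ng/mL. Clearance from non-compartmental analysis.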

[10] = Oral bioavailability in Beagle dog at 5 mg/kg administered through Phosal formulation; type: ADME, organism-based, Canis lupus familiaris; settings: in vivo; how it was run: as §3
Rattus norvegicus [11] = test: Antiinflammatory activity against carrageenan-induced paw edema in Sprague-Dawley rat decrease in paw volume at 25 mg/kg, po administered through MC/TW formulation; type: functional; set-up: scale not given: the % may be the effect or the level left; how it was run: as §2
[12] = Selectivity for human cPLA2-alpha over COX2
Rattus norvegicus [13] = test: Antiinflammatory activity against carrageenan-induced paw edema in Sprague-Dawley rat decrease in paw volume at 10 mg/kg, po administered through MC/TW formulation; type: functional; set-up: scale not given: the % may be the effect or the level left; how it was run: as §2
[14] = Selectivity for human cPLA2-alpha over COX1
[15] = target: Prostaglandin G/H synthase 1 (Homo sapiens) (UniProt P23219); test: Inhibition of COX1 at 100 uM
Ovis aries [16] = test: Effect on Ascaris suum-induced early phase-bronchoconstriction in naturally sensitized sheep model assessed as increase in specific lung resistance at 10 mg/kg, iv bid for 1 day; type: functional
[17] = target: T1, Prostaglandin G/H synthase 2 (Homo sapiens) (UniProt P35354); test: Inhibition of COX2 at 100 uM
T1 sequence (whole entry): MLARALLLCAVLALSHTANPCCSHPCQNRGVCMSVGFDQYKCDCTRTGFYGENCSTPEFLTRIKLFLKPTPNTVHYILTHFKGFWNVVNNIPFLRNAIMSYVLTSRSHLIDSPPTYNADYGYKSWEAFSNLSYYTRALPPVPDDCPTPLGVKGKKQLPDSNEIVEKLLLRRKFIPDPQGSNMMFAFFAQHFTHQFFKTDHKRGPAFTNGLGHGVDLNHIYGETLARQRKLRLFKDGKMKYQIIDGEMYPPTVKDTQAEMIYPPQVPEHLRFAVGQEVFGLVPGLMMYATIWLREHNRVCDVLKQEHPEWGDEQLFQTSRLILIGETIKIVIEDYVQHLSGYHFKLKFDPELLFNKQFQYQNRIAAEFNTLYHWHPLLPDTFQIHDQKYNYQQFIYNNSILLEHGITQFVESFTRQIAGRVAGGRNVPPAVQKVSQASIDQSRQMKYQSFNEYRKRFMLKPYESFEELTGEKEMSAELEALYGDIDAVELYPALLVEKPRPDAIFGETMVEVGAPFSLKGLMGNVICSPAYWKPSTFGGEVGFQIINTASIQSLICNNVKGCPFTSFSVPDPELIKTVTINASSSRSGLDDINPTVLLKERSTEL

[18] = Inhibition of cPLA2-alpha in Sprague-Dawley rat whole blood assay in presence of A23187; type: tissue-based
How it was run: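 Heparinized blood from male Sprague-Dawley rats, taken by cardiac puncture. Preincubated 15 min at 37 °C with compound in DMSO, then stimulated 10 min at 37 °C with 5 µM A23187 (final). Stopped with 20 mM EDTA; plasma precipitated with cold methanol at −80 °C. TXB2 measured by immunoassay; IC50 values averaged from at least two independent runs.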

Blood [19] = test: Inhibition of LTB4 production in human whole blood assay; type: functional, tissue-based
How it was run: (§5)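 Heparinized blood from healthy male volunteers (3 donors). Aliquots preincubated 15 min at 37 °C with compound in DMSO, then stimulated 15 min with 30 µM A23187 (final). Reaction stopped with 20 mM EDTA; plasma proteins precipitated with cold methanol. TXB2, LTB4, PGE2 and PGF2α measured by immunoassay kit; IC50 derived.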

Blood [20] = test: Inhibition of PGF2-alpha production in human whole blood assay; type: functional, tissue-based; how it was run: as §5
Ovis aries [21] = test: Effect on Ascaris suum-induced late phase-bronchoconstriction in naturally sensitized sheep model assessed as increase in specific lung resistance at 10 mg/kg, iv bid for 1 day; type: functional
Blood [22] = test: Inhibition of PGE2 production in human whole blood assay; type: functional, tissue-based; how it was run: as §5
[23] = Inhibition of human cPLA2-alpha assessed as cleavage of 7-hydroxycoumarinyl-gamma-linolenate
How it was run: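 Substrate 90 µM GLU with 120 µM DTPC. Compounds in DMSO tested in duplicate. Fluorescence (ex 355/em 460 nm) read every 4 min for 84 min; inhibition from slope. IC50 averaged from at least two independent runs.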

Ovis aries [24] = test: Effect on Ascaris suum-induced late phase-bronchoconstriction in naturally sensitized sheep model assessed as increase in specific lung resistance at 3 mg/kg, po bid for 2 days; type: functional; how it was run: as §1
[25] = Binding affinity at human cPLA2-alpha by isothermal calorimetry
How it was run: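 ITC at 30 °C. Purified human cPLA2α dialyzed into 50 mM Hepes pH 7.4, 0.3 mM EDTA, 1 mM CaCl2, 300 mM KCl. Cell held 2.5 µM protein with 1% DMSO and 940 µM Triton X-100. Syringe held 78.5 µM compound in matching buffer; twenty 10 µL injections. Buffer-only titration subtracted as background; single-site fit gave Kd and stoichiometry.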

Blood [26] = test: Inhibition of TXB2 production in human whole blood assay; type: functional, tissue-based; how it was run: as §5
[27] = Clearance in Beagle dog at 2 mg/kg, iv; type: ADME, organism-based, Canis lupus familiaris; set-up: dose 2 mg/kg, route intravenous; settings: in vivo
How it was run: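 Male Beagle dogs, 8.5–13.0 kg, n = 3, fasted overnight, given 2 mg/kg iv in 20% DMSO/80% PEG-200. Saphenous blood sampled over 24 h and plasma acidified to about pH 4. Analysed by LC/MS/MS with internal standard. Clearance by non-compartmental methods.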

Sequence of Prostaglandin G/H synthase 1 (Homo sapiens) (P23219 whole entry): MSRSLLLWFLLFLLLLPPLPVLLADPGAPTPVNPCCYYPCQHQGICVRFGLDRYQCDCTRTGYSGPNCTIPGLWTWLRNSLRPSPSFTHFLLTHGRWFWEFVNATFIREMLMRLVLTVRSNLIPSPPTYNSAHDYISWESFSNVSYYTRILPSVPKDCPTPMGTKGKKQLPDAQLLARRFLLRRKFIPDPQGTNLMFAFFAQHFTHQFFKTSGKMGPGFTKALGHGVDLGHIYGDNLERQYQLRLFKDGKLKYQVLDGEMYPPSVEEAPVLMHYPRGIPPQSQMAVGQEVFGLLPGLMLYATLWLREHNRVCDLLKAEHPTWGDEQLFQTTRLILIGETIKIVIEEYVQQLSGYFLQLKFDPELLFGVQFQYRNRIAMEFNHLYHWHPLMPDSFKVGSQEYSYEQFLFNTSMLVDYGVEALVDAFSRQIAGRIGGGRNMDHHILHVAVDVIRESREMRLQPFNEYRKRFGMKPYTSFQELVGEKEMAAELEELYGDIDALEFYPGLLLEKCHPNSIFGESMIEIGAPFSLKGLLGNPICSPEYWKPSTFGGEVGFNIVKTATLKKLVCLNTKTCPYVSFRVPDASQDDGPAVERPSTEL

bioavailability [5]: 16% | bioavailability [6]: 5% | bioavailability [7]: 13% | clearance [9]: 14 mL/min/kg | bioavailability [10]: 13% | Selectivity ratio [12]: > 1000 | Selectivity ratio [14]: > 1000 | inhibition [15]: 45% | inhibition [17]: 9.9% | IC50 [18]: 100 nM | IC50 (Blood [19]): 82 nM | IC50 (Blood [20]): 110 nM | IC50 (Blood [22]): 60 nM | IC50 [23]: 65 nM | Kd [25]: 80 nM | IC50 (Blood [26]): 120 nM | clearance [27]: 1.4 mL/min/kg
Structure (SMILES): O=C(O)c1ccc(CCCc2c(CCNS(=O)(=O)c3c(F)cccc3C(F)(F)F)n(C(c3ccccc3)c3ccccc3)c3ccc(Cl)cc23)cc1
Activity (Ovis aries [1]): 68% | Activity (Ovis aries [2]): 379% | ED50 (Rattus norvegicus [3]): < 10 mg/kg | Activity (Ovis aries [4]): 431% | Activity (Rattus norvegicus [8]): 16% | Activity (Rattus norvegicus [11]): 44% | Activity (Rattus norvegicus [13]): 34% | Activity (Ovis aries [16]): 346% | Activity (Ovis aries [21]): 29% | Activity (Ovis aries [24]): 29%
